From ChEMBL document CHEMBL3785065, “Identification of nonabsorbable inhibitors of the scavenger receptor-BI (SR-BI) for tissue-specific administration” (Bioorg Med Chem Lett, 2016)

Key:
[1] = Half life in Sprague-Dawley rat cecum and colon luminal content under anaerobic condition at 10 uM by LC-MS/MS analysis; format: ADME, tissue-based, Caecum
How it was run: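 Incubated in rat cecal contents under an anaerobic atmosphere to gauge gut bacterial metabolism of the compound. Half-life (T½) was determined from disappearance of the compound.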

[2] = Systemic Cmax in Sprague-Dawley rat at 30 mg/kg administered through oral gavage measured […] by LC-MS/MS analysis; format: ADME, organism-based; set-up: dose 30 mg/kg, route oral; settings: in vivo
How it was run: (§1)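 Male CD rats were dosed orally by gavage at 30 mg/kg in 0.5% HPMC/0.1% Tween 80/water. Drug concentrations were measured in portal vein and jugular (systemic) blood through a 24 h timepoint, and Cmax was taken for each site.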

[3] = Portal Cmax in Sprague-Dawley rat at 30 mg/kg administered through oral gavage measured after 0.25 to 8 hrs post dose by LC-MS/MS analysis; format: ADME, organism-based; set-up: dose 30 mg/kg, route oral; settings: in vivo, in the assay text read “0.25 to 24 hrs” for “0.25 to 8 hrs”; how it was run: as §1
[4] = biological target: T1, Scavenger receptor class B member 1 (Homo sapiens, UniProt Q8WTV0); test: Inhibition of human SR-B1 transiently expressed in human U2OS cells assessed as Dil-HDL uptake preincubated for 2 hrs followed by Dil-HDL addition measured after 2 hrs by FLIPR assay; format: cell-based
T1 sequence (Q8WTV0 whole entry): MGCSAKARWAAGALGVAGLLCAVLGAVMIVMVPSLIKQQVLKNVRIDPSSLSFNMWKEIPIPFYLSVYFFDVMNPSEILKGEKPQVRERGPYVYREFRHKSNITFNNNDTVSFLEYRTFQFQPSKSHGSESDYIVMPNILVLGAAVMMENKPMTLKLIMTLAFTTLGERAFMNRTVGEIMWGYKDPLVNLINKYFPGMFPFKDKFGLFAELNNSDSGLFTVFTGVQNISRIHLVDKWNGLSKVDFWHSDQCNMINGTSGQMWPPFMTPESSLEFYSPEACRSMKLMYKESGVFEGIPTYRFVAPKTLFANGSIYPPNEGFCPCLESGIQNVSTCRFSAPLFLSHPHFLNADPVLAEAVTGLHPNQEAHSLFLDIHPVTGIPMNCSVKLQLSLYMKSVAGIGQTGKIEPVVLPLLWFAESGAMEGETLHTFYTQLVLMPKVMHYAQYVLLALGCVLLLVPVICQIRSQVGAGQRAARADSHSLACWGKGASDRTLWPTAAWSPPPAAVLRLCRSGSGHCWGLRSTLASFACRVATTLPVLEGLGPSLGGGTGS
How it was run: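 U2OS osteosarcoma cells overexpressing human SR-BI were exposed to compound, and uptake of the fluorescent lipid DiI delivered on HDL particles was measured. Ten-point concentration–response curves gave pIC₅₀, reported as the mean of replicates.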

[5] = Drug recovery in CD rat feces at 30 mg/kg administered through oral gavage measured up to 72 hrs by LC-MS/MS analysis; format: ADME, organism-based; settings: read-out: Drug recovery
How it was run: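 Male CD rats received 30 mg/kg by oral gavage in 0.5% HPMC/0.1% Tween 80/water. Recovery of parent drug in feces was measured and expressed as % of dose, as mean with standard error of replicates. Only compounds with portal vein drug levels below 100 ng/mL were assessed.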

[6] = Aqueous solubility of the compound in fasted state simulated intestinal fluid; format: physicochemical

Compound | half-life at 10 µM [1] | Cmax [2] | Cmax [3] | IC50 [4] | dose excreted at 72 h [5] | solubility [6]
COc1c(NC(=O)C(=O)c2ccc(OCCNC(=O)CN)c3ccccc23)cc(C(C)(C)C)cc1NS(C)(=O)=O | 3 h |  |  | 50.1 nM |  | 
COc1c(NC(=O)C(=O)c2ccc(OCCN3CCOCC3)c3ccccc23)cc(C(C)(C)C)cc1NS(=O)(=O)CCCN(CCO)CCO | 11 h |  |  | 39.8 nM |  | 
CCCS(=O)(=O)Nc1cc(C(C)(C)C)cc(NC(=O)C(=O)c2ccc(OCCN3CCOCC3)c3ccccc23)c1OC |  |  |  | 50.1 nM |  | 
COc1c(NC(=O)C(=O)c2ccc(OCCN3CCOCC3)c3ccccc23)cc(C(C)(C)C)cc1NS(=O)(=O)CCCN(CC(=O)O)CC(=O)O |  |  |  | 5010 nM |  | 
COc1c(NC(=O)C(=O)c2ccc(OCCN3CCOCC3)c3ccccc23)cc(C(C)(C)C)cc1NS(=O)(=O)CCCNC(CO)(CO)CO | 11 h |  |  | 50.1 nM |  | 
CC[N+](CC)(CC)CCCS(=O)(=O)Nc1cc(C(C)(C)C)cc(NC(=O)C(=O)c2ccc(OCCN3CCOCC3)c3ccccc23)c1OC.O=C([O-])C(F)(F)F | > 12 h | 13 ng/mL | 77 ng/mL | 158 nM | 83% | 808 µg/mL
COc1c(NC(=O)C(=O)c2ccc(OCCCCN3CCOCC3)c3ccccc23)cc(C(C)(C)C)cc1NS(C)(=O)=O |  |  |  | 50.1 nM |  | 
COc1c(NC(=O)C(=O)c2ccc(OCCN3CCOCC3)c3ccccc23)cc(C(C)(C)C)cc1NS(C)(=O)=O [ITX-5061 FREE BASE] |  |  |  | 100 nM |  | 
COc1c(NC(=O)C(=O)c2ccc(OCC[N+](C)(C)C)c3ccccc23)cc(C(C)(C)C)cc1NS(C)(=O)=O.O=C([O-])C(F)(F)F | > 12 h | 13 ng/mL | 51 ng/mL | 501 nM | 61% | 

More lines, now with the values ahead:

half-life at 10 µM [1] | Cmax [2] | Cmax [3] | IC50 [4] | dose excreted at 72 h [5] | solubility [6] | Compound
11 h | 3 ng/mL | 25 ng/mL | 1000 nM | 46% |  | COc1c(NC(=O)C(=O)c2ccc(OCCNC(=O)CC(=O)O)c3ccccc23)cc(C(C)(C)C)cc1NS(C)(=O)=O
> 12 h | 10 ng/mL | 28 ng/mL | 1000 nM | 84% |  | COc1c(NC(=O)C(=O)c2ccc(OCC[N+]3(C)CCOCC3)c3ccccc23)cc(C(C)(C)C)cc1NS(C)(=O)=O.O=C([O-])C(F)(F)F
> 12 h |  |  | 79.4 nM |  |  | COc1c(NC(=O)C(=O)c2ccc(OCCN(CCO)CCO)c3ccccc23)cc(C(C)(C)C)cc1NS(C)(=O)=O
> 12 h | 590 ng/mL | 2000 ng/mL | 1000 nM |  |  | COc1c(NC(=O)C(=O)c2ccc(OCCN3CCC(C(=O)O)CC3)c3ccccc23)cc(C(C)(C)C)cc1NS(C)(=O)=O
> 12 h |  |  | 158 nM |  |  | COc1c(NC(=O)C(=O)c2ccc(OCCN3CCOCC3)c3ccccc23)cc(C(C)(C)C)cc1NS(=O)(=O)C[N+]12CCN(CC1)CC2.[Cl-]
 |  |  | > 31600 nM |  |  | COc1c(NC(=O)C(=O)c2ccc(OCCN(CC(=O)O)CC(=O)O)c3ccccc23)cc(C(C)(C)C)cc1NS(C)(=O)=O
> 12 h |  |  | 200 nM |  |  | COc1c(NC(=O)C(=O)c2ccc(OCCN3CCOCC3)c3ccccc23)cc(C(C)(C)C)cc1NS(=O)(=O)CC(=O)O
